Measured values taken from ChEMBL document CHEMBL2029271, “Design and synthesis of cannabinoid receptor 1 antagonists for peripheral selectivity” (J Med Chem, 2012).

Legend:
[1] = test system: MDCK; assay: Permeability from apical to basal side of MDCK cells expressing human mdr1 gene; format: ADME, cell-based, Canis lupus familiaris; conditions: dog
In short: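 MDCK-mdr1 cells grown 4 days to confluence on Transwell-type filters in DMEM/F12 with 10% FBS and antibiotics. Compound added apically at 3.16 μM in HBSS with 25 mM D-glucose, HEPES-buffered to pH 7.4; 1 hr at 37°C. Apical and basal samples collected and analysed by LC-MS/MS (MRM).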

[2] = biological target: T1, Cannabinoid receptor 1 (Homo sapiens, UniProt P21554); conditions: CHO-K1
[3] = biological target: Cannabinoid receptor 2 (Homo sapiens, UniProt P34972); assay: Displacement of [3H]CP55940 from CB2 receptor expressed in CHO-K1 cells; format: cell-based
[4] = species: Homo sapiens; assay: Selectivity ratio of Ki for CB2 receptor to Ki for human CB1 receptor
[5] = biological target: T1, Cannabinoid receptor 1; assay: biochemical; format: cell-based, CHO-K1
[6] = test system: Plasma; assay: Metabolic stability in human plasma assessed as compound remaining at 10 uM preincubated for 5 mins measured after 60 mins; format: ADME, cell-free; conditions: 1 h
In short: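 Human plasma, 1 ml per sample at 37°C, 5 min pre-incubation, then compound at 10 μM final, sampled at 0, 30 and 60 min. Reactions stopped with acetonitrile; LC-MS/MS (MRM) quantitation with standards in blank matrix; % parent remaining at 60 min.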

[7] = Metabolic stability in human hepatic S9 fraction assessed as compound remaining at 10 uM after 120 mins; format: ADME, Liver; conditions: s9, 2 h
In short: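 Human hepatic S9 (1 mg/ml) with 10 μM final compound in 50 mM potassium phosphate pH 7.4, 3 mM MgCl2, NADPH regenerating system (NADP 1 mM, glucose-6-phosphate 5 mM, G6PDH 1 unit/ml). Triplicates sampled at 0, 15, 30, 60, 120 min; stopped with 3 volumes acetonitrile; LC-MS/MS (MRM) against matrix standard curves; % parent remaining at 120 min.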
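Wherever Ke is given: antagonism measured as blockade of CP55940-evoked intracellular Ca2+ rise, read fluorometrically, in cells additionally carrying Galphaq16.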

Chain of Cannabinoid receptor 2 (P34972 whole entry): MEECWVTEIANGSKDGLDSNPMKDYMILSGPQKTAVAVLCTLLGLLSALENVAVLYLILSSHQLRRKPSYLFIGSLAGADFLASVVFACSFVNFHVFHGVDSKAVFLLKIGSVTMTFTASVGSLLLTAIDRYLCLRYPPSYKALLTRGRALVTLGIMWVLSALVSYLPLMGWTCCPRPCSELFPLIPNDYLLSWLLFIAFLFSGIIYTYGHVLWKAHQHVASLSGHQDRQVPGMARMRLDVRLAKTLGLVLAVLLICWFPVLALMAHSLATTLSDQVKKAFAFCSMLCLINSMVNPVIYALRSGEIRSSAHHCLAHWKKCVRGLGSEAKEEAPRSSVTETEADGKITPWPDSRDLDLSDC
T1 sequence (P21554 whole entry): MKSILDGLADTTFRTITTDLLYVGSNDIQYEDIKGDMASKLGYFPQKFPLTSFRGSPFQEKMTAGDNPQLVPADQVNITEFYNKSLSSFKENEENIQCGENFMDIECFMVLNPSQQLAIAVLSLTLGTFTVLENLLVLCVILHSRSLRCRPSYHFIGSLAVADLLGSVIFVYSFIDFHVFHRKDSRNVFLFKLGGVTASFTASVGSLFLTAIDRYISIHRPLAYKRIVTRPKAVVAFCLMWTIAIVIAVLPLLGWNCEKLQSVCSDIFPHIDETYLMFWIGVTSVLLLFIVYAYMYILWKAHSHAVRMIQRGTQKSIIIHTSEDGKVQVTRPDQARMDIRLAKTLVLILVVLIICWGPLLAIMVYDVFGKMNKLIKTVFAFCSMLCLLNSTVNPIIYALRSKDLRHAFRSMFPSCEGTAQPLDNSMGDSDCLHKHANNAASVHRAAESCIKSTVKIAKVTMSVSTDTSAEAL

CCNC1(C(N)=O)CCN(c2ncnc3c2nc(-c2ccccc2Cl)n3-c2ccc(Cl)cc2)CC1 [OTENABANT]
permeability [1]: 90%

Cc1c(C(=O)N2CCC(NC(=O)NC3CCCCC3)(c3ccccc3)CC2)nn(-c2ccc(Cl)cc2Cl)c1-c1ccc(Cl)cc1
Ke [2]: 12 nM | Ki [3]: 20000 nM | Ratio Ki [4]: 25

Cc1c(C(=O)N[C@@H]2CCCN(S(C)(=O)=O)C2)nn(-c2ccc(Cl)cc2Cl)c1-c1ccc(Cl)cc1
Ke [2]: 7 nM | permeability [1]: < 1% | Ki [5]: 11.8 nM | Ki [3]: 1250 nM | Ratio Ki [4]: 106

CCCNC(=O)NCC1CCC(CNC(=O)c2nn(-c3ccc(Cl)cc3Cl)c(-c3ccc(Cl)cc3)c2C)CC1 (configuration not stated)
Ke [2]: 486 nM

CCCNC(=O)N1CCC[C@@H](NC(=O)c2nn(-c3ccc(Cl)cc3Cl)c(-c3ccc(Cl)cc3)c2C)C1
Ke [2]: 27 nM | Ki [5]: 134 nM | Ki [3]: 3090 nM | Ratio Ki [4]: 23

Cc1c(C(=O)N[C@@H]2CCCN(C(=O)NC(C)C)C2)nn(-c2ccc(Cl)cc2Cl)c1-c1ccc(Cl)cc1
Ke [2]: 31.3 nM | Ki [5]: 97 nM | Ki [3]: 4130 nM | Ratio Ki [4]: 43

CC(=O)NC1(c2ccccc2)CCN(C(=O)c2nn(-c3ccc(Cl)cc3Cl)c(-c3ccc(Cl)cc3)c2C)CC1
Ke [2]: 201 nM | Ratio Ki [4]: 3.4

Cc1c(C(=O)NC2CCN(C(=O)NC(C)C)CC2)nn(-c2ccc(Cl)cc2Cl)c1-c1ccc(Cl)cc1
Ke [2]: 16.7 nM | permeability [1]: 14% | Ki [5]: 86 nM | Ki [3]: 9790 nM | Ratio Ki [4]: 114

Cc1c(C(=O)N2CCC(C(=O)O)(c3ccccc3)CC2)nn(-c2ccc(Cl)cc2Cl)c1-c1ccc(Cl)cc1
Ke [2]: 1170 nM

CCCCNC(=O)N1CCC[C@H](NC(=O)c2nn(-c3ccc(Cl)cc3Cl)c(-c3ccc(Cl)cc3)c2C)C1
Ke [2]: 230 nM

Cc1c(C(=O)N[C@H]2CCCN(C(=O)NC(C)C)C2)nn(-c2ccc(Cl)cc2Cl)c1-c1ccc(Cl)cc1
Ke [2]: 265 nM

Cc1c(C(=O)N2CCC(NC(=O)Nc3ccc(N(C)C)cc3)(c3ccccc3)CC2)nn(-c2ccc(Cl)cc2Cl)c1-c1ccc(Cl)cc1
Ke [2]: 264 nM | Ki [5]: 1490 nM | Ki [3]: 16300 nM | Ratio Ki [4]: 11

Cc1c(C(=O)NCC2CCC(CNS(N)(=O)=O)CC2)nn(-c2ccc(Cl)cc2Cl)c1-c1ccc(Cl)cc1 (configuration not stated)
Stability [6]: > 90% | Stability [7]: 62%

CCNC(=O)N1CCC(NC(=O)c2nn(-c3ccc(Cl)cc3Cl)c(-c3ccc(Cl)cc3)c2C)CC1
Ke [2]: 20.5 nM | Ki [5]: 165 nM | Ki [3]: 5690 nM | Ratio Ki [4]: 35

CCCNC(=O)N1CCC[C@H](NC(=O)c2nn(-c3ccc(Cl)cc3Cl)c(-c3ccc(Cl)cc3)c2C)C1
Ke [2]: 70 nM | Ki [5]: 271 nM | Ki [3]: 7800 nM | Ratio Ki [4]: 29

CCNC(=O)NC1(c2ccccc2)CCN(C(=O)c2nn(-c3ccc(Cl)cc3Cl)c(-c3ccc(Cl)cc3)c2C)CC1
Ke [2]: 10.8 nM | Ratio Ki [4]: 12

CCOC(=O)N1CCC[C@H](NC(=O)c2nn(-c3ccc(Cl)cc3Cl)c(-c3ccc(Cl)cc3)c2C)C1
Ke [2]: 75 nM | permeability [1]: < 1% | Ki [5]: 65.5 nM | Ki [3]: 5420 nM | Ratio Ki [4]: 83

CCCCNC(=O)N1CCC[C@@H](NC(=O)c2nn(-c3ccc(Cl)cc3Cl)c(-c3ccc(Cl)cc3)c2C)C1
Ke [2]: 118 nM | Ki [5]: 125 nM | Ki [3]: 3030 nM | Ratio Ki [4]: 24

Cc1c(C(=O)N[C@@H]2CCCNC2)nn(-c2ccc(Cl)cc2Cl)c1-c1ccc(Cl)cc1
Ke [2]: 1170 nM

CCOC(=O)N1CCC[C@@H](NC(=O)c2nn(-c3ccc(Cl)cc3Cl)c(-c3ccc(Cl)cc3)c2C)C1
Ke [2]: 10.4 nM | permeability [1]: < 1% | Ki [5]: 17.5 nM | Ki [3]: 2510 nM | Ratio Ki [4]: 143

CC(=O)N1CCC[C@H](NC(=O)c2nn(-c3ccc(Cl)cc3Cl)c(-c3ccc(Cl)cc3)c2C)C1
Ke [2]: 86 nM | permeability [1]: 14% | Ki [5]: 39.1 nM | Ki [3]: 4350 nM | Ratio Ki [4]: 111

Cc1c(C(=O)NC2CCN(S(C)(=O)=O)CC2)nn(-c2ccc(Cl)cc2Cl)c1-c1ccc(Cl)cc1
Ke [2]: 269 nM

Cc1c(C(=O)N[C@@H]2CCCN(C(=O)OC(C)(C)C)C2)nn(-c2ccc(Cl)cc2Cl)c1-c1ccc(Cl)cc1
Ke [2]: 52 nM | permeability [1]: < 1% | Ki [5]: 22.3 nM | Ki [3]: 6720 nM | Ratio Ki [4]: 302

Cc1c(C(=O)N[C@H]2CCCNC2)nn(-c2ccc(Cl)cc2Cl)c1-c1ccc(Cl)cc1
Ke [2]: 1880 nM

CCCCNC(=O)N1CCC(NC(=O)c2nn(-c3ccc(Cl)cc3Cl)c(-c3ccc(Cl)cc3)c2C)CC1
Ke [2]: 78.1 nM | Ki [5]: 187 nM | Ki [3]: 8720 nM | Ratio Ki [4]: 47

Cc1c(C(=O)N[C@H]2CCCN(S(C)(=O)=O)C2)nn(-c2ccc(Cl)cc2Cl)c1-c1ccc(Cl)cc1
Ke [2]: 62 nM | permeability [1]: < 1% | Ki [5]: 77.9 nM | Ki [3]: 10900 nM | Ratio Ki [4]: 140

Cc1c(C(=O)NC2CCN(C(N)=O)CC2)nn(-c2ccc(Cl)cc2Cl)c1-c1ccc(Cl)cc1
Ke [2]: 4100 nM

Cc1c(C(=O)N2CCC(NS(C)(=O)=O)(c3ccccc3)CC2)nn(-c2ccc(Cl)cc2Cl)c1-c1ccc(Cl)cc1
Ke [2]: 3.5 nM | permeability [1]: 3% | Ratio Ki [4]: 5.6

Cc1c(C(=O)N2CCC(NC(=O)Nc3ccc(C#N)cc3)(c3ccccc3)CC2)nn(-c2ccc(Cl)cc2Cl)c1-c1ccc(Cl)cc1
Ke [2]: > 10000 nM

CCNC1(C(N)=O)CCN(C(=O)c2nn(-c3ccc(Cl)cc3Cl)c(-c3ccc(Cl)cc3)c2C)CC1
Ke [2]: 91 nM | Ratio Ki [4]: 28.3

CCNC(=O)N1CCC[C@H](NC(=O)c2nn(-c3ccc(Cl)cc3Cl)c(-c3ccc(Cl)cc3)c2C)C1
Ke [2]: 280 nM

CC(=O)N1CCC(NC(=O)c2nn(-c3ccc(Cl)cc3Cl)c(-c3ccc(Cl)cc3)c2C)CC1
Ke [2]: 195 nM | Ki [5]: 65.3 nM | Ki [3]: 2240 nM | Ratio Ki [4]: 34.2

CCCCNC(=O)NC1(c2ccccc2)CCN(C(=O)c2nn(-c3ccc(Cl)cc3Cl)c(-c3ccc(Cl)cc3)c2C)CC1
Ke [2]: 0.4 nM | permeability [1]: < 1% | Ratio Ki [4]: 178

CCCNC(=O)NC1(c2ccccc2)CCN(C(=O)c2nn(-c3ccc(Cl)cc3Cl)c(-c3ccc(Cl)cc3)c2C)CC1
Ke [2]: 0.4 nM | Ratio Ki [4]: 39

CCOC(=O)N1CCC(NC(=O)c2nn(-c3ccc(Cl)cc3Cl)c(-c3ccc(Cl)cc3)c2C)CC1
Ke [2]: 3 nM | permeability [1]: < 1% | Ki [5]: 9.2 nM | Ki [3]: 3000 nM | Ratio Ki [4]: 326

CC(=O)N1CCC[C@@H](NC(=O)c2nn(-c3ccc(Cl)cc3Cl)c(-c3ccc(Cl)cc3)c2C)C1
Ke [2]: 530 nM

Cc1c(C(=O)N[C@H]2CCCN(C(=O)NC(C)(C)C)C2)nn(-c2ccc(Cl)cc2Cl)c1-c1ccc(Cl)cc1
Ke [2]: 206 nM

CCCCNC(=O)NCC1CCC(CNC(=O)c2nn(-c3ccc(Cl)cc3Cl)c(-c3ccc(Cl)cc3)c2C)CC1 (configuration not stated)
Ke [2]: 274 nM

CCCNC(=O)N1CCC(NC(=O)c2nn(-c3ccc(Cl)cc3Cl)c(-c3ccc(Cl)cc3)c2C)CC1
Ke [2]: 66.5 nM | Ki [5]: 184 nM | Ki [3]: 8460 nM | Ratio Ki [4]: 46

Cc1c(C(=O)NC2CCNCC2)nn(-c2ccc(Cl)cc2Cl)c1-c1ccc(Cl)cc1
Ke [2]: 5120 nM

Cc1c(C(=O)N2CCC(NC(=O)NC(C)C)(c3ccccc3)CC2)nn(-c2ccc(Cl)cc2Cl)c1-c1ccc(Cl)cc1
Ke [2]: 0.7 nM | Ratio Ki [4]: 364

CCNC(=O)N1CCC[C@@H](NC(=O)c2nn(-c3ccc(Cl)cc3Cl)c(-c3ccc(Cl)cc3)c2C)C1
Ke [2]: 171 nM

Cc1c(C(=O)N[C@H]2CCCN(C(=O)OC(C)(C)C)C2)nn(-c2ccc(Cl)cc2Cl)c1-c1ccc(Cl)cc1
Ke [2]: 842 nM

Cc1c(C(=O)NCC2CCC(CNC(=O)NC(C)C)CC2)nn(-c2ccc(Cl)cc2Cl)c1-c1ccc(Cl)cc1 (configuration not stated)
Ke [2]: 351 nM

Cc1c(C(=O)NN2CCCCC2)nn(-c2ccc(Cl)cc2Cl)c1-c1ccc(Cl)cc1 [RIMONABANT]
Stability [6]: > 90% | Stability [7]: 47%

CCCCCCNC(=O)NC1(c2ccccc2)CCN(C(=O)c2nn(-c3ccc(Cl)cc3Cl)c(-c3ccc(Cl)cc3)c2C)CC1
Ke [2]: 0.5 nM | permeability [1]: < 1% | Ratio Ki [4]: 62

Cc1c(C(=O)NCC2CCC(CNS(C)(=O)=O)CC2)nn(-c2ccc(Cl)cc2Cl)c1-c1ccc(Cl)cc1 (configuration not stated)
Stability [6]: > 90% | Stability [7]: 37%

CCNC(=O)NCC1CCC(CNC(=O)c2nn(-c3ccc(Cl)cc3Cl)c(-c3ccc(Cl)cc3)c2C)CC1 (configuration not stated)
Ke [2]: 135 nM

Cc1c(C(=O)N2CCC(NC(=O)Nc3ccc(F)cc3)(c3ccccc3)CC2)nn(-c2ccc(Cl)cc2Cl)c1-c1ccc(Cl)cc1
Ke [2]: 89 nM | Ki [5]: 614 nM | Ki [3]: 20000 nM | Ratio Ki [4]: 33

Cc1c(C(=O)NCC2CCC(CNC(=O)NC(C)(C)C)CC2)nn(-c2ccc(Cl)cc2Cl)c1-c1ccc(Cl)cc1 (configuration not stated)
Ke [2]: 150 nM

Cc1c(C(=O)N[C@@H]2CCCN(C(=O)NC(C)(C)C)C2)nn(-c2ccc(Cl)cc2Cl)c1-c1ccc(Cl)cc1
Ke [2]: 268 nM

Cc1c(C(=O)NC2CCN(S(N)(=O)=O)CC2)nn(-c2ccc(Cl)cc2Cl)c1-c1ccc(Cl)cc1
Ke [2]: 592 nM

Cc1c(C(=O)N2CCC(N)(c3ccccc3)CC2)nn(-c2ccc(Cl)cc2Cl)c1-c1ccc(Cl)cc1
Ke [2]: 485 nM | Ratio Ki [4]: 10.8
